# Screening data: PubChem, several laboratories
# Most compounds without a hit are left out; they make up all but 4.9% or so of the library.
# STAT3 act: STAT3 signaling activation; U3A cells, IL-6 STAT3-luciferase reporter, luminescence; 100% = signal with IL-6 EC80 alone; activation (% of control), % at 5.6 µM; actives 0.91% (n = 190,000);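 active means activation above the screen-wide mean of compound activation plus 3 SD, cut at about 130% in these data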;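 further: 0% = background luminescence of wells with medium and substrate only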
#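 Material: STAT3-luciferase reporter U3A cells. Controls: IL-6-treated wells, 100% activation. Read-out: % activation versus median of IL-6-stimulated wells. Probe or stimulus: IL-6 stimulus at 33 ng/mL final. Timing: compound 1 h, then IL-6 6 h at 37 °C. Signal: reporter luminescence signal.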
# STAT1 inh: reduces IFN-gamma driven STAT1 reporter signal | inhibition, % at 5.5 µM | NIH 3T3 STAT1-luciferase reporter, luminescence | actives 0.35% (n = 200,000) | AID 920;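 active means inhibition above a set limit, the mean inhibition across all tested compounds plus 3 SD, cut at about 34% in these data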;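 further: 0% = IFN-gamma with DMSO and 100% = IFN-gamma with 300 µM nifuroxazide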
# STAT1 activator: STAT1 signaling activation; actives 2.6% (n = 200,000); NIH 3T3 STAT1-luciferase reporter, IFN-gamma, luminescence; 100% = IFN-gamma alone, no compound; activation (% of control), % at 5.5 µM; AID 932;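 active means activation above the screen-wide mean activation plus 3 SD, cut at about 130% in these data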;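 further: raw ratio to IFN-gamma control signal so 100% means no change and 0% no light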
# FLuc inh counter: counter-screen for luciferase assay inhibitors: firefly luciferase inhibition. inhibition, % at 10 µM. ATPLite firefly luciferase biochemical luminescence, 10 min. actives 1.5% (n = 200,000). P08659;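 active means inhibition above about 50% when tested at 10 µM, limit read from the data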
# Target sequence (P08659 whole entry, looked up): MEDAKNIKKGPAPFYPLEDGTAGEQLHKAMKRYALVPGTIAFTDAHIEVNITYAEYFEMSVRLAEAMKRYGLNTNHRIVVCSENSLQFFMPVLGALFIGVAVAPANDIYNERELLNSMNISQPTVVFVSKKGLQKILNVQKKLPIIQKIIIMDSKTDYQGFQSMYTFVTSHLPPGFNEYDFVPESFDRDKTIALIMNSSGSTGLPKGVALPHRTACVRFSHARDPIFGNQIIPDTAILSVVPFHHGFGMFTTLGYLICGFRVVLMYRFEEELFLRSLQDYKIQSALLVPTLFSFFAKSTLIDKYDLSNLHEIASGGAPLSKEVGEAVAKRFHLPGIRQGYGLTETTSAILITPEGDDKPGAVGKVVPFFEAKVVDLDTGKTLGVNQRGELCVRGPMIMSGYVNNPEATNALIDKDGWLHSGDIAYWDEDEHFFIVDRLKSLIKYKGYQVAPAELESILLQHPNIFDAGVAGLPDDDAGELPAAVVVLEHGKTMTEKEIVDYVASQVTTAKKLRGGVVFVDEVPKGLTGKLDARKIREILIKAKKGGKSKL
# FLuc act counter: firefly luciferase counter-screen for stimulation assays; P08659; ATPlite luciferase biochemical, luminescence, 10 min; 0 = ATP-free wells, 1 = DMSO control; activation factor at 10 µM; 200,000 tested, under 10 active;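 active means luciferase activation factor, scaled between plate controls, of at least 2 with compound at 10 µM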
#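 Assay system: Luciferase/luciferin detection reagent, cell-free biochemical luciferase assay / Read-out: luciferase activation / Benchmarks: No-ATP low control, compound-free enzyme-plus-ATP high control / Medium: PBS buffer for ATP / Detection: luminescence measurement of luciferase light output / Schedule: 10 min at ambient temperature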
# STAT3 blocker: STAT3 signaling inhibition; inhibition, % at 5.5 µM; actives 0.89% (n = 190,000); U3A cells, IL-6 STAT3-luciferase reporter, luminescence; host cell line lacks STAT1; AID 862;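 active means inhibition above the mean inhibition across all screened compounds plus 3 SD, cut at about 44% in these data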;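 further: 0% = DMSO only wells and 100% = 100 µM nifuroxazide control wells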
# * = called active by the depositor; . = not tested or not shown.
SMILES,STAT3 act,STAT1 inh,STAT1 activator,FLuc inh counter,FLuc act counter,STAT3 blocker
C=COC(=O)CSc1nc(-c2cccs2)ccc1C#N,90,-40,136*,-3,1,17
Cc1ccc2nc(CSc3nc(C)ccc3C#N)[nH]c2c1,108,-42,139*,65*,0.4,-3
COc1ccc(OCc2cccc(C(=O)O)c2)cc1,.,.,.,83*,0.2,.
COC(=O)c1cccc(NC(=O)c2onc3c2CCCC3)c1,68,-55,150*,62*,0.4,39
CSc1nc2sc(-c3ccccc3)cc2c(=O)n1N,95,-43,138*,34,0.7,13
CCCCC(CC)C(=O)NCc1ccc(F)cc1 (stereo not given),104,1,99,-6,1.1,-2
Cc1cccc(NC(=S)NNC(=O)c2csc3c2CCCC3)c1,88,-16,115,57*,0.4,19
CCOC(=O)c1sc(=NC(=O)c2ccc(C)cc2)n(C)c1C,145*,-42,139*,21,0.8,-46
O=c1cc(-c2cccc(F)c2)[nH]c2ccccc12,133*,-9,108,-1,1,-43
Cc1ccnc(NC(=O)c2ccc(S(=O)(=O)c3ccccc3)cc2)c1,88,2,99,-2,1,22
Cc1cccc(Sc2c([N+](=O)[O-])ncn2C)c1,99,-1,101,52*,0.5,9
Cc1cc(/C=C(\C#N)C(=O)NC2CC2)c(C)[nH]1,132,-51,145*,42,0.6,-38
O=C(NC(=S)Nc1ccc(N2CCCCC2)cc1)c1cccs1,93,-56,148*,36,0.6,17
Cc1nc2nc(N)nn2c(C)c1C/C=C/c1ccccc1,104,-7,105,-3,1,2
CC1CCc2sc(C(=O)NN)cc2C1 (stereo not given),103,-7,105,1,1,-2
CCOc1ccc(C2c3[nH]c4ccccc4c3CCN2CCCn2cccn2)cc1 (stereo not given),134*,2,96,-4,1,-32
Cc1cc(C)n(-c2nc3ccccc3c(=O)n2OCC(=O)OCc2ccccc2)n1,99,-5,104,-3,1,10
CCOc1cccc2cc(-c3csc(NC(=O)CCC(=O)N4CCC(C)CC4)n3)c(=O)oc12,98,2,98,-4,1,3
O=c1oc2ccccc2c(O)c1C=NCc1ccccn1,94,-5,105,17,0.8,10
Cc1nn(CC(=O)OC(C)C(=O)Nc2ccccc2[N+](=O)[O-])c(C)c1[N+](=O)[O-] (stereo not given),92,-15,114,-4,1,4
CCN(CC)CCNc1ccc2nnc(CCNS(=O)(=O)c3ccc(C)cc3)n2n1,102,-3,103,-3,1,5
COc1ccc(-c2cn3ccc4ccccc4c3n2)cc1,127,-21,120,68*,0.3,-32
CC(=O)C1=C(C)OC(N)=C(C#N)C1c1ccco1 (stereo not given),95,10,90,-9,1.1,16
CC1Cc2ccccc2N1C(=O)CSc1nnc(Cc2ccccc2)n1CCc1ccccc1 (stereo not given),104,-4,104,-8,1.1,-6
CC1=CC(C)(C)N(C(=O)CNC2CCCCC2)c2cc(C)ccc21,109,6,93,-3,1,-3
SMILES,STAT3 act,STAT1 inh,STAT1 activator,FLuc inh counter,FLuc act counter,STAT3 blocker
Cc1ccccc1Nc1nc(N)nc(COC(=O)c2cccn2C)n1,114,-46,141*,2,1,-6
C=C(C)C1CC=C(C)/C(=N/NC(=O)c2ccccc2[N+](=O)[O-])C1 (stereo not given),92,14,87,-11,1.1,15
CC(C)c1ccc(/C=N/NC(=O)c2c(Cl)cnn2C)cc1,90,-43,138*,93*,0.1,15
CC1=CC2=NC(=O)/C(=C\c3cc(C)n(-c4ccccc4F)c3C)C(=N)N2O1,113,-2,102,4,1,-17
O=C(c1ccco1)N1CCN(c2ncnc3c(-c4ccccc4)nsc23)CC1,128,-32,129*,-3,1,-22
CCNc1ccc(Br)cc(C(=O)/C=C/c2ccc3c(c2)OCO3)c1=O,99,8,93,-6,1.1,9
CCOC(=O)N1CCN(C(=O)CCSc2ccc(C)cc2)CC1,102,-6,105,-5,1.1,-3
